Measured values gathered from unrelated publications.
Nectin-4: Nectin-4 (Homo sapiens, UniProt Q96NY8)
PFF0160c E182D: Dihydroorotate dehydrogenase (quinone), mitochondrial (PFF0160c, Plasmodium falciparum, UniProt Q08210, E182D)
SIGMAR1: Sigma non-opioid intracellular receptor 1 (SIGMAR1, Homo sapiens, UniProt Q99720)
PFF0160c: Dihydroorotate dehydrogenase (quinone), mitochondrial (PFF0160c, Plasmodium falciparum, UniProt Q08210)

CCCC[C@@H]1NC(=O)[C@H](Cc2ccc(O)cc2)NC(=O)[C@@H]2CCCN2C(=O)[C@H](CC(=O)O)NC(=O)[C@H](C)NC(=O)[C@H](Cc2ccccc2)NC(=O)[C@@H]2CSCCC(=O)N3CN(CN(C3)C(=O)CCSCCC(=O)N[C@@H](CC(C)(C)C)C(=O)N3CCC[C@H]3C(=O)N[C@@H](CCC(=O)O)C(=O)N[C@H](CCCCNC(=O)CCc3cn(CCOCCOCCOCCOCCOCCC(=O)N[C@H]4CSCCC(=O)N5CN6CN(C5)C(=O)CCSC[C@H](NC(=O)[C@@H](CC(=O)O)NC(=O)[C@H](Cc5cccc7ccccc57)NC(=O)[C@@H]5CCCN5C4=O)C(=O)N[C@@H](CCSC)C(=O)N[C@@H](CCCCNC(=N)N)C(=O)N[C@@H](CC(=O)O)C(=O)N[C@@H](Cc4c[nH]c5ccccc45)C(=O)N[C@@H](CO)C(=O)N[C@@H]([C@@H](C)O)C(=O)N4CCC[C@H]4C(=O)N4C[C@H](O)C[C@H]4C(=O)N[C@@H](Cc4c[nH]c5ccccc45)C(=O)N[C@H](C(N)=O)CSCCC6=O)nn3)C(=O)N3CCC[C@H]3C(=O)N[C@@H](Cc3ccc(O)cc3)C(=O)N2)C(=O)CCSCCNC1=O
Kd (Nectin-4; binding, SPR): 1 nM

Cc1cccc(C(=O)N2CCN(Cc3cccc(NC(=O)c4cccs4)c3)CC2)c1
IC50 (PFF0160c E182D; enzyme activity, inhibitor, absorbance): 6610 nM

Cc1cc2c(s1)Nc1ccccc1N=C2N1CCN(C)CC1
Ki (SIGMAR1; ligand displacement, radioligand): > 10000 nM

O=C(c1ccc(F)cc1)C1CCN(C2Cc3ccccc3CC2O)CC1 (single isomer, unassigned; (-))
Ki (Vesicular acetylcholine transporter (SLC18A3, Homo sapiens, UniProt Q16572); ligand displacement, radioligand): 24.7 nM

COC(=O)C1(c2ccc(C)cc2)CC1CN1CCC(O)(c2ccccc2)CC1 (stereo not drawn)
Ki (SIGMAR1; ligand displacement, radioligand): 18.7 nM

COc1nc(NCC(C)C)nc(Oc2ccc(=O)n(Cc3ccccc3)n2)n1
IC50 (PFF0160c; enzyme activity, inhibitor, absorbance): 124 nM

CCCC[C@@H]1NC(=O)[C@H](Cc2ccc(O)cc2)NC(=O)[C@@H]2CCCN2C(=O)[C@H](CC(=O)O)NC(=O)[C@H](C)NC(=O)[C@H](Cc2ccccc2)NC(=O)[C@@H]2CSCCC(=O)N3CN(CN(C3)C(=O)CCSC[C@H](NC(C)=O)C(=O)N[C@@H](CC(C)(C)C)C(=O)N[C@@H](CCC(=O)O)C(=O)N[C@@H](CCC(=O)O)C(=O)N[C@H](CCCCNC(=O)CCc3cn(CCOCCOCCOCCN(CCOCCOCCOCCC(=O)N[C@H]4CSCCC(=O)N5CN6CN(C5)C(=O)CCSC[C@H](NC(=O)[C@@H](CC(=O)O)NC(=O)[C@H](Cc5cccc7ccccc57)NC(=O)[C@@H]5CCCN5C4=O)C(=O)N[C@@H](CCSC)C(=O)N[C@@H](CCCCNC(=N)N)C(=O)N[C@@H](CC(=O)O)C(=O)N[C@@H](Cc4c[nH]c5ccccc45)C(=O)N[C@@H](CO)C(=O)N[C@@H]([C@@H](C)O)C(=O)N4CCC[C@H]4C(=O)N4C[C@H](O)C[C@H]4C(=O)N[C@@H](Cc4c[nH]c5ccccc45)C(=O)N[C@H](C(N)=O)CSCCC6=O)CCOCCOCCOCCn4cc(CCC(=O)NCCCC[C@H]5NC(=O)[C@H](CCC(=O)O)NC(=O)[C@H](CCC(=O)O)NC(=O)[C@H](CC(C)(C)C)NC(=O)[C@@H](NC(C)=O)CSCCC(=O)N6CN7CN(C6)C(=O)CCSC[C@H](NC(=O)[C@H](Cc6ccc(O)cc6)NC(=O)[C@@H]6CCCN6C5=O)C(=O)N[C@@H](Cc5ccccc5)C(=O)N[C@@H](C)C(=O)N[C@@H](CC(=O)O)C(=O)N5CCC[C@H]5C(=O)N[C@@H](Cc5ccc(O)cc5)C(=O)N[C@@H](CCCC)C(=O)N[C@H](C(N)=O)CSCCC7=O)nn4)nn3)C(=O)N3CCC[C@H]3C(=O)N[C@@H](Cc3ccc(O)cc3)C(=O)N2)C(=O)CCSC[C@@H](C(N)=O)NC1=O
Kd (Nectin-4; binding, SPR): 5 nM

CC(CNCc1cn(Cc2cc(Br)cc(Br)c2)c2ccccc12)CNc1cc(=O)c2ccccc2[nH]1 (stereo not drawn)
IC50 (PFF0160c; enzyme activity, inhibitor, absorbance): 2720 nM

COc1cc2c(cc1OC)C(=O)C(CC1CCN(Cc3ccccc3)CC1)C2 (stereo not drawn)
Ki (SIGMAR1; ligand displacement, radioligand): 19.1 nM

CCCC[C@@H]1NC(=O)[C@H](Cc2ccc(O)cc2)NC(=O)[C@@H]2CCCN2C(=O)[C@H](CC(=O)O)NC(=O)[C@H](C)NC(=O)[C@H](Cc2ccccc2)NC(=O)[C@@H]2CSCCC(=O)N3CN(CN(C3)C(=O)CCSC[C@@H](C(=O)N[C@@H](C)C(N)=O)NC1=O)C(=O)CCSC[C@H](NC(C)=O)C(=O)N[C@@H](CC(C)(C)C)C(=O)N1CCC[C@H]1C(=O)N[C@@H](CCC(=O)O)C(=O)N[C@H](CCCCNC(=O)CCc1cn(CCOCCOCCOCCOCCOCCC(=O)NCCCC[C@H]3NC(=O)[C@H](Cc4cccc5ccccc45)NC(=O)[C@@H]4CCCN4C(=O)CCSCCC(=O)N4CN5CN(C4)C(=O)CCSC[C@H](NC3=O)C(=O)N[C@@H](CCSC)C(=O)N[C@@H](CCCCNC(=N)N)C(=O)N[C@@H](CC(=O)O)C(=O)N[C@@H](Cc3c[nH]c4ccccc34)C(=O)N[C@@H](CO)C(=O)N[C@@H]([C@@H](C)O)C(=O)N3CCC[C@H]3C(=O)N3C[C@H](O)C[C@H]3C(=O)N[C@@H](Cc3c[nH]c4ccccc34)C(=O)N[C@H](C(N)=O)CSCCC5=O)nn1)C(=O)N1CCC[C@H]1C(=O)N[C@@H](Cc1ccc(O)cc1)C(=O)N2
Kd (Nectin-4; binding, SPR): 2.2 nM

CC(C)NC[C@@H](O)COc1cccc2ccccc12
Ki (SIGMAR1; ligand displacement, radioligand): 344 nM

CCCC[C@@H]1NC(=O)[C@H](Cc2ccc(O)cc2)NC(=O)[C@@H]2CCCN2C(=O)[C@H](CC(=O)O)NC(=O)[C@H](C)NC(=O)[C@H](Cc2ccccc2)NC(=O)[C@@H]2CSCCC(=O)N3CN(CN(C3)C(=O)CCSC[C@@H](C(=O)N[C@@H](CNC(=O)CCc3cn(CCOCCOCCOCCN(CCOCCOCCOCCC(=O)N[C@H]4CSCCC(=O)N5CN6CN(C5)C(=O)CCSC[C@H](NC(=O)[C@@H](CC(=O)O)NC(=O)[C@H](Cc5cccc7ccccc57)NC(=O)[C@@H]5CCCN5C4=O)C(=O)N[C@@H](CCSC)C(=O)N[C@@H](CCCCNC(=N)N)C(=O)N[C@@H](CC(=O)O)C(=O)N[C@@H](Cc4c[nH]c5ccccc45)C(=O)N[C@@H](CO)C(=O)N[C@@H]([C@@H](C)O)C(=O)N4CCC[C@H]4C(=O)N4C[C@H](O)C[C@H]4C(=O)N[C@@H](Cc4c[nH]c5ccccc45)C(=O)N[C@H](C(N)=O)CSCCC6=O)CCOCCOCCOCCn4cc(CCC(=O)NC[C@H](NC(=O)[C@@H]5CSCCC(=O)N6CN7CN(C6)C(=O)CCSC[C@H](NC(=O)[C@H](Cc6ccc(O)cc6)NC(=O)[C@@H]6CCCN6C(=O)[C@@H](C)NC(=O)[C@H](CCC(=O)O)NC(=O)[C@@H]6CCCN6C(=O)[C@H](CC(C)(C)C)NC(=O)[C@@H](NC(C)=O)CSCCC7=O)C(=O)N[C@@H](Cc6ccccc6)C(=O)N[C@@H](C)C(=O)N[C@@H](CC(=O)O)C(=O)N6CCC[C@H]6C(=O)N[C@@H](Cc6ccc(O)cc6)C(=O)N[C@@H](CCCC)C(=O)N5)C(N)=O)nn4)nn3)C(N)=O)NC1=O)C(=O)CCSC[C@H](NC(C)=O)C(=O)N[C@@H](CC(C)(C)C)C(=O)N1CCC[C@H]1C(=O)N[C@@H](CCC(=O)O)C(=O)N[C@H](C)C(=O)N1CCC[C@H]1C(=O)N[C@@H](Cc1ccc(O)cc1)C(=O)N2
Kd (Nectin-4; binding, SPR): 3.7 nM

CCC(c1ccccc1)c1nn2c(-c3cccs3)nnc2s1 (stereo not drawn)
IC50 (PFF0160c E182D; enzyme activity, inhibitor, absorbance): 171 nM

CC1CCN(CCCC(=O)c2ccc(F)cc2)CC1
Ki (SIGMAR1; ligand displacement, radioligand): 10.1 nM

CCCC[C@@H]1NC(=O)[C@H](Cc2ccc(O)cc2)NC(=O)[C@@H]2CCCN2C(=O)[C@H](CC(=O)O)NC(=O)[C@H](C)NC(=O)[C@H](Cc2ccccc2)NC(=O)[C@@H]2CSCCC(=O)N3CN(CN(C3)C(=O)CCSC[C@@H](C(N)=O)NC1=O)C(=O)CCSCCC(=O)N[C@@H](CC(C)(C)C)C(=O)N1CCC[C@H]1C(=O)N[C@@H](CCC(=O)O)C(=O)N[C@H](CCCCNC(=O)CCc1cn(CCOCCOCCOCCN(CCOCCOCCOCCC(=O)N[C@H]3CSCCC(=O)N4CN5CN(C4)C(=O)CCSC[C@H](NC(=O)[C@@H](CC(=O)O)NC(=O)[C@H](Cc4cccc6ccccc46)NC(=O)[C@@H]4CCCN4C3=O)C(=O)N[C@@H](CCSC)C(=O)N[C@@H](CCCCNC(=N)N)C(=O)N[C@@H](CC(=O)O)C(=O)N[C@@H](Cc3c[nH]c4ccccc34)C(=O)N[C@@H](CO)C(=O)N[C@@H]([C@@H](C)O)C(=O)N3CCC[C@H]3C(=O)N3C[C@H](O)C[C@H]3C(=O)N[C@@H](Cc3c[nH]c4ccccc34)C(=O)N[C@H](C(N)=O)CSCCC5=O)CCOCCOCCOCCn3cc(CCC(=O)NCCCC[C@H]4NC(=O)[C@H](CCC(=O)O)NC(=O)[C@@H]5CCCN5C(=O)[C@H](CC(C)(C)C)NC(=O)CCSCCC(=O)N5CN6CN(C5)C(=O)CCSC[C@H](NC(=O)[C@H](Cc5ccc(O)cc5)NC(=O)[C@@H]5CCCN5C4=O)C(=O)N[C@@H](Cc4ccccc4)C(=O)N[C@@H](C)C(=O)N[C@@H](CC(=O)O)C(=O)N4CCC[C@H]4C(=O)N[C@@H](Cc4ccc(O)cc4)C(=O)N[C@@H](CCCC)C(=O)N[C@H](C(N)=O)CSCCC6=O)nn3)nn1)C(=O)N1CCC[C@H]1C(=O)N[C@@H](Cc1ccc(O)cc1)C(=O)N2
Kd (Nectin-4; binding, SPR): 2.3 nM
